Compound activity as filed in PubChem.
Most compounds without a hit are left out; they make up all but 3.1% or so of the library.
Cneo AK release: Cryptococcus neoformans lysis via adenylate kinase release; lysis activity, % at 15 µM; C. neoformans lysis, adenylate kinase release luminescence, 4 h; normalised: neutral wells 0, clomiphene wells 100; 360,000 compounds, 0.2% hits;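 active = mean lysis activity across replicates of at least 80%, whatever share of replicates individually reach that level; inactive = mean lysis activity below 80%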
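Test system: log-phase Cryptococcus neoformans yeast cells; Quantity: yeast cell density of 5 × 10^6 cells/mL; Buffer or medium: YPD; Doses: single compound concentration per well; Timing: 4 h at 37 °C static, read 1 h later; Measured by: AK luminescence; Read-out basis: lysis from increased AK signal; Control set: Clomiphene as positive control.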
INS-1E GSIS act: primary screen for activators of insulin secretion dependent on glucose, INS-1E cells, GLuc reporter luminescence | INS-1E GLuc reporter insulin secretion, 2-3 h | activation, % at 16.6 µM | 370,000 compounds, 0.61% hits;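 active = lowest replicate activation of at least 40%, so every replicate reaches that level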;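 also: 0% = median of neutral control wells and 100% = median of IBMX positive control wells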
F508del corr: correctors of CFTR F508del function in bronchial epithelial cells; activity (quench increase), % at 7.58 µM; 350,000 compounds, 0.36% hits; CFBE cells, YFP halide quenching; stimulated with forskolin plus potentiator P3; % fluorescence drop versus neutral controls; AID 720511;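 active = mean added fluorescence quench of at least 8% versus neutral control, with both replicates also reaching 8%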;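 also: cells transiently co-express mutant CFTR-F508del with the halide-sensitive YFP; corrector assay measuring rescue of mutant channel to the surface after 24 h compound exposure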
HIV Env fusion: HIV envelope-mediated fusion inhibition; HeLa-JRFL Env/CEM21 cell fusion, luciferase; inhibition, % at 12.3 µM; 360,000 compounds, 1.1% hits;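 active = mean replicate inhibition score of at least 50 and every replicate individually at or above 50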;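 also: 0% = plate neutral controls and 100% = maraviroc near 300 nM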
rRNA inh HTS: inhibitors of bacterial rRNA selective over humanized ribosomes; E. coli WT GFP vs humanized-ribosome RFP mutants, fluorescence, 24 h; hits give low values; DMSO median 0, no signal -100; GFP signal change (wild-type ribosome), % (test concentration not listed); AID 720706; 350,000 compounds, 1.6% hits;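 active = significant combined selectivity score with lowered wild-type GFP, culture density cut under 30%, mutant RFP and density less affected; inactive = any of these conditions unmet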
miR-122 sensor: inhibitors of miR-122 in Huh7 cells; 340,000 compounds, 0.3% hits; Huh7 miR-122 Renilla luciferase sensor, 48 h; neutral wells = 0, positive control = 100; activation (reporter increase), % at 12.5 µM;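 active = mean replicate activation score at least 90 and every replicate individually at or above 90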;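 also: higher luciferase means less miR-122 activity so hits act as miR-122 inhibitors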
An asterisk follows results filed as active; ? = inconclusive; nt = no result shown; [ ] = remark or other dose.

SMILES | Cneo AK release | INS-1E GSIS act | F508del corr | HIV Env fusion | rRNA inh HTS | miR-122 sensor
C=CCOc1c(Br)cc(CNn2c(C)n[nH]c2=S)cc1OCC | -0.3 | 7.0 | -0.9 | 7.6 | -30.7* | 3.6
COc1ccccc1S(=O)(=O)N(C)C[C@H]1Oc2cc(C#CCC(C)C)ccc2S(=O)(=O)N([C@@H](C)CO)C[C@H]1C | 42.1 | 0.6 | 1.8 | 55.0*[16.7 µM] | 1.1 | 37.0[16.7 µM]
CCOc1cc(N2CCOCC2)c(OCC)cc1NC(=O)COC(=O)c1cc2ccccc2cc1O | 0.5 | 141.5* | nt | 1.1 | nt | -2.1
Cc1ccc(NC(=O)C(=O)c2c(-c3ccccc3)cc3ccccn23)cc1S(=O)(=O)N1CCOCC1 | -2.5 | nt | nt | -27.4 | nt | 247.5*
Nc1nc(-c2ccccc2)c(N=Nc2ccc(Cl)cc2)s1 | nt | nt | nt | 9.7 | -41.7* | nt
Cc1nn(-c2ccccc2)c2nc(C(F)F)cc(C(F)F)c12 | -1.3 | 70.0* | -2.0 | nt | 5.2 | 1.8
C[C@@H]1CN([C@@H](C)CO)S(=O)(=O)c2ccc(-c3ccncc3)cc2O[C@H]1CN(C)C(=O)c1cccc(F)c1 | -14.1 | -5.9 | nt | -4.6[16.7 µM] | -1.0 | 3.5[16.7 µM]
C[C@@H]1CN([C@@H](C)CO)C(=O)c2cccc(NC(=O)NC3CCCCC3)c2O[C@@H]1CN(C)Cc1ccc(C(F)(F)F)cc1 | 0.9 | -17.3 | 0.2 | 15.0[16.7 µM] | -6.4 | 8.4[16.7 µM]
COc1ccc(NC(=O)CN2CCN(c3ccccc3C)CC2)cc1 | -2.7 | -11.7 | 0.6 | -3.5 | -31.0* | 4.5
O=C(COC(=O)C1CC1)NCCc1ccccc1 | 6.1 | nt | -0.9 | 3.8 | nt | -2.4
CCn1c(C)csc1=NC(=O)c1ccccc1O | 1.0 | 1.6 | -0.7 | nt | -23.1* | nt
CC(C)CNS(=O)(=O)c1ccc(CCC(=O)N2CCN(Cc3ccccc3)CC2)cc1 | 3.5 | nt | nt | 49.0 | nt | 6.4
C[C@@H]1CN([C@@H](C)CO)C(=O)c2cc(NC(=O)CCC(F)(F)F)ccc2O[C@@H](C)CCCCO[C@H]1CN(C)CC1CCCCC1 | -0.7 | 12.3 | 0.3 | 20.2[16.7 µM] | 2.0 | 10.6[16.7 µM]
C/C=C/c1ccc2c(c1)O[C@H](CN(C)C(=O)Cc1ccccc1)[C@@H](C)CN([C@@H](C)CO)S2(=O)=O | -2.8 | -3.9 | 4.0 | ? | -4.1 | 0.2[16.7 µM]
[O-]/[N+](=C\c1ccc(F)cc1)c1ccccc1 | -0.7 | 58.1* | nt | -80.7 | nt | -6.8
CCC(=O)N(C)C[C@@H]1Oc2cc(-c3ccccc3OC)ccc2S(=O)(=O)N([C@@H](C)CO)C[C@@H]1C | 8.2 | 7.4 | 0.0 | 5.7[16.7 µM] | -4.6 | 30.2[16.7 µM]
Nc1nc(SCc2ccccc2)c2ncn(Cc3ccccc3)c2n1 | -0.7 | -55.6 | -0.7 | 17.3 | -16.5* | -6.6
COc1cccc(S(=O)(=O)N[C@@H]2CC[C@H](CCn3cc(-c4ccccc4OC)nn3)O[C@H]2CO)c1 | -1.6 | -2.7 | -1.7 | -3.2[16.7 µM] | -3.5 | nt
Cc1cccc(NC(=S)Nc2ccccn2)c1C | nt | 40.7* | nt | -6.4 | nt | nt
CC(C)C(=O)Nc1cc(S(=O)(=O)Nc2cccc(Cl)c2)ccc1Cl | 1.5 | -10.4 | 0.6 | 3.3 | -22.4* | 255.8*
CCCNC(=O)N1[C@H](CO)[C@H](c2ccccc2)C12CN(C(=O)CC)C2 | nt | 4.0 | -1.4 | nt | 4.6 | nt
O=C(C[C@@H]1C=C[C@H](NC(=O)Nc2cc(F)ccc2F)[C@H](CO)O1)Nc1ccc(-c2ccccc2)cc1 | 2.9 | -20.1 | -0.8 | 12.3[16.7 µM] | -29.1 | nt
O=C(N/N=C/c1cc2c3c(c1O)CCCN3CCC2)c1ccccc1O | nt | 10.5 | 8.3* | -16.0 | 2.1 | nt
COC(=O)[C@]1(C)CCC[C@@]2(C)C3CC[C@]4(OC(C)=O)C[C@@]3(CCC21)CC4=O (some centres undefined) | -1.9 | 0.0 | 0.6 | 0.5 | -26.0 | nt
